pIC50: −log10 of the molar value. Activity calls are given as the source filed them. The calls are words filed in the database; no cut-off is given here.
Key:
[1] = target: T1, E3 ubiquitin-protein ligase Mdm2 (Homo sapiens, UniProt Q00987); assay: Induction of MDM2 degradation in human RS4:11 cells assessed as upregulation of p53 at 1 to 30 nM after 1 hr by Western blot analysis; assay type: cell-based
Outline: (§1)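 Western blots of MDM2 and p53 protein were run on RS4;11 cells (wild-type p53) in RPMI 1640 with 10% FBS. 2×10^6 cells/well were treated at the indicated concentrations for 1 h or 2 h. Lysis was in ice-cold buffer with protease inhibitor, followed by probing with specific antibodies.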

[2] = target: Cellular tumor antigen p53 (Homo sapiens) (UniProt P04637); assay: Activation of p53 in human RS4:11 cells assessed as increase in MDM2 mRNA expression at 10 nM after 1 to 2 hrs by qRT-PCR analysis; assay type: cell-based
Chain of Cellular tumor antigen p53 (Homo sapiens) (P04637 whole entry, looked up): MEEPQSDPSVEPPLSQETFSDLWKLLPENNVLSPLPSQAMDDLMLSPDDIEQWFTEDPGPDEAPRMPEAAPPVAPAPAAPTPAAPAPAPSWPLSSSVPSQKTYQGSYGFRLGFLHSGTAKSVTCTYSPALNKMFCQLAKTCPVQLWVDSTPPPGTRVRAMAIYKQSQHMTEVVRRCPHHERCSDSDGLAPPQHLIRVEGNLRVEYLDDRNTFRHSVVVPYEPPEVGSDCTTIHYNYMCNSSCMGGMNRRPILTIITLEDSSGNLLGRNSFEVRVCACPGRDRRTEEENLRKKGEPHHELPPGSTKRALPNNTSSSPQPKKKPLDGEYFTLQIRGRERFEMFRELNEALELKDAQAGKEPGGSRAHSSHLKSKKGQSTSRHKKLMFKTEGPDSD
Outline: (§2)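 RS4;11 cells (RPMI 1640, 10% FBS, 37 °C, 5% CO2) treated with 3 nM or 10 nM compound; total RNA extracted and mRNA of p53 targets MDM2, CDKN1A, PUMA and BAX quantified by qRT-PCR. Mean ± standard error from at least three independent experiments.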

[3] = Antiproliferative activity against human RS4:11/IRMI-2 cells harboring p53 hotspot mutation Y236H/R249G assessed as MDM2-independent cell growth inhibition after 4 days by WST-8 assay; assay type: functional, cell-based; conditions: RS4-11, 96 h
Outline: (§3)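 Leukemia cells seeded at 10000–20000 cells/well, breast cancer lines at 5000–10000 cells/well. Serially diluted compound added, then 4 days at 37 °C, 5% CO2. Growth read with WST-8 reagent after at least 1 h, absorbance at 450 nm. RS4;11, MOLM-13 and breast lines were grown in RPMI 1640; MV-4-11 and HL-60 in IMDM; all with 10% FBS. Mean ± SE, at least three independent experiments.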

[4] = target: T1, E3 ubiquitin-protein ligase Mdm2; assay: Induction of MDM2 degradation in human RS4:11 cells assessed as downregulation of MDM2 at 1 to 30 nM after 1 hr by Western blot analysis; assay type: cell-based; outline: as §1
[5] = target: Cellular tumor antigen p53 (Homo sapiens) (UniProt P04637); assay: Activation of p53 in human RS4:11 cells assessed as increase in PUMA mRNA expression at 10 nM after 1 to 2 hrs by qRT-PCR analysis; assay type: cell-based; outline: as §2
[6] = target: T1, E3 ubiquitin-protein ligase Mdm2; assay: Induction of MDM2 degradation in human RS4:11 cells assessed as upregulation of p53 at 1 to 30 nM after 2 hrs by Western blot analysis; assay type: cell-based; outline: as §1
MDA-MB-231 [7] = assay: Antiproliferative activity against human MDA-MB-231 cells assessed as cell growth inhibition after 4 days in presence of control siRNA for 3 days followed by compound treatment by WST-8 assay; assay type: functional, cell-based
[8] = target: T1, E3 ubiquitin-protein ligase Mdm2; assay: Induction of MDM2 degradation in human RS4:11/IRMI-2 cells harboring p53 hotspot mutation Y236H/R249G assessed as downregulation of MDM2 at 1 to 30 nM after 2 hrs by Western blot analysis; assay type: cell-based
Outline: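 RS4;11/IRMI-2 cells are an MDM2 inhibitor-resistant line derived from RS4;11, with p53 mutations confirmed by sequencing. 2×10^6 cells/well were treated 2 h at the indicated concentrations. MDM2 protein was probed by Western blot after lysis in ice-cold buffer with protease inhibitor.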

[9] = target: T2, Protein cereblon/Eukaryotic peptide chain release factor GTP-binding subunit ERF3A/DNA damage-binding protein 1/Cullin-4A (Homo sapiens) (UniProt Q96SW2+Q16531+Q13619+P15170); assay: Protac activity at GSPT1/CUL4/DDB1/CRBN in human RS4:11 cells expressing wild type p53 assessed as decrease in GSPT1 protein level at 10 nM by Western blot analysis; assay type: cell-based
T2 sequence (P15170 whole entry, looked up): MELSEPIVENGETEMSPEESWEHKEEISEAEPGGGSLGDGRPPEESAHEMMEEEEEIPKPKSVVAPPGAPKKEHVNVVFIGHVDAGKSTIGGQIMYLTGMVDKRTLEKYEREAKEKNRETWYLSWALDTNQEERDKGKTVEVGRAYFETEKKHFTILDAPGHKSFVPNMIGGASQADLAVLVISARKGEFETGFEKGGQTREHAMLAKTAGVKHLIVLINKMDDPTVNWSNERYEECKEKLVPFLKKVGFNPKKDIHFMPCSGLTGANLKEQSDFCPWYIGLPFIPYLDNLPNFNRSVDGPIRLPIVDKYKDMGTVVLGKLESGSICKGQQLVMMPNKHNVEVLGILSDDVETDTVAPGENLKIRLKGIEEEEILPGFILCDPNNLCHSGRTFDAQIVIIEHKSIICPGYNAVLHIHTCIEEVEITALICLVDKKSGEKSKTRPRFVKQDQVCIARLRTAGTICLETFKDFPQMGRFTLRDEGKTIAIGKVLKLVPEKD
T2 sequence (Q13619 whole entry, looked up): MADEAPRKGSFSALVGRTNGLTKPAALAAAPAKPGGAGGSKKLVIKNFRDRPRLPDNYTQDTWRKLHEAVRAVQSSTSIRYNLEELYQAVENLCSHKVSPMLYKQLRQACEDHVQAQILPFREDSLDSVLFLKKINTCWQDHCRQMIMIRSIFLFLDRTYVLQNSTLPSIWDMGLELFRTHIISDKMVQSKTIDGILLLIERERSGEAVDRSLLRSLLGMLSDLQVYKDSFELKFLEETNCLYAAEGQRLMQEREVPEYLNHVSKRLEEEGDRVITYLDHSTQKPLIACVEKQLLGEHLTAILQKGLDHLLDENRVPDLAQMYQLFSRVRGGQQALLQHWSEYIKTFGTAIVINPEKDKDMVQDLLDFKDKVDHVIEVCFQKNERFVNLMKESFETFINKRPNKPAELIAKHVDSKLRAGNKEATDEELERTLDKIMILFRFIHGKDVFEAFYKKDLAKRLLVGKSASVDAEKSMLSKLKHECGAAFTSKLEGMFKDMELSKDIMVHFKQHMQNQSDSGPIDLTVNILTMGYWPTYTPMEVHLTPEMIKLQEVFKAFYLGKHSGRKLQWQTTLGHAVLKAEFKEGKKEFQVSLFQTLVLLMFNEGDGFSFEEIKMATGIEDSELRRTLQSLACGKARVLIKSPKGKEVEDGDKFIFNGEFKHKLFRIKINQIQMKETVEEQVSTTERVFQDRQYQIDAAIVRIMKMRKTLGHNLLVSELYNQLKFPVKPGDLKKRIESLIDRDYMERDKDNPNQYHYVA
T2 sequence (Q16531 whole entry, looked up): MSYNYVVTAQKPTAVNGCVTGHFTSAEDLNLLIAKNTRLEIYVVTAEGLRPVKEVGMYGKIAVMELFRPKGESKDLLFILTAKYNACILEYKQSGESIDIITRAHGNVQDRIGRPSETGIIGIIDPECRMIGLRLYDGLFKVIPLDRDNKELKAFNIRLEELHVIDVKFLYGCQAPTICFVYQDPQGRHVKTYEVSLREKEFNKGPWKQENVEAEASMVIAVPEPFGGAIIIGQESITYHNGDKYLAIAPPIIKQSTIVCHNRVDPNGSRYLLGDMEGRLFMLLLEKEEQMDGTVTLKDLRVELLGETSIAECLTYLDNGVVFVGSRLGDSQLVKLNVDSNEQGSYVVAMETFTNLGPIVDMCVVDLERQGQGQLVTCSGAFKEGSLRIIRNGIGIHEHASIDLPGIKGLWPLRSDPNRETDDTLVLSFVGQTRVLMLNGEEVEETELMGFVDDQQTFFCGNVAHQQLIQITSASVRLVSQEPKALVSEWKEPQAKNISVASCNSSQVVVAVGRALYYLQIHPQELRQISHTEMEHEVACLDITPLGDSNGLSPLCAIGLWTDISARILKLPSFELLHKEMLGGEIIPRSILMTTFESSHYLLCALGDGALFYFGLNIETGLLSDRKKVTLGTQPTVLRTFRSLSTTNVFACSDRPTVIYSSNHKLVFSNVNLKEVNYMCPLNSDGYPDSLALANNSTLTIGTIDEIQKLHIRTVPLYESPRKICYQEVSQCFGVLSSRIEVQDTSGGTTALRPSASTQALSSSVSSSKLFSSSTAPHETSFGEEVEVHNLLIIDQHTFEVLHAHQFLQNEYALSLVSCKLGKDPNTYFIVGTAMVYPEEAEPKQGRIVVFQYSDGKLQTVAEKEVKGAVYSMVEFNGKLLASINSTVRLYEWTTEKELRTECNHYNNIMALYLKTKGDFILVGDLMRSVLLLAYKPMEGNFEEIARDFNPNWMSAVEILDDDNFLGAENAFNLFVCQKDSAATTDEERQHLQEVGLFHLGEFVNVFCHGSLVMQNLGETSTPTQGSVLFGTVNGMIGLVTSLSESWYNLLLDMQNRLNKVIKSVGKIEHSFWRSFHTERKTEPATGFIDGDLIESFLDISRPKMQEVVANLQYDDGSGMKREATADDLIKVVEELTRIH
T2 sequence (Q96SW2 whole entry, looked up): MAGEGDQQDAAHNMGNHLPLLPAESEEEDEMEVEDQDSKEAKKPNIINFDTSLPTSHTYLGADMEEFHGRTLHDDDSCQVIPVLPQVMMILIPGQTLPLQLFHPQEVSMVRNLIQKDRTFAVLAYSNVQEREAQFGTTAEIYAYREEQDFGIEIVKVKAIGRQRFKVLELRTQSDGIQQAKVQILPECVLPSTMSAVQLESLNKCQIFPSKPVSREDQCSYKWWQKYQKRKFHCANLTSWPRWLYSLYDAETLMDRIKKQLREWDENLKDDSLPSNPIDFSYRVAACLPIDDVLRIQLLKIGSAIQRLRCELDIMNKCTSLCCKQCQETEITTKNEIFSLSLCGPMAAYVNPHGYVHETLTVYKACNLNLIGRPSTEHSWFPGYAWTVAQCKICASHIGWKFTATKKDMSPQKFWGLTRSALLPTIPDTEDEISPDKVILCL
Outline: (§4)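 RS4;11 (wild-type p53) or RS4;11/IRMI-2 (MDM2 inhibitor-resistant derivative, mutant p53) cells kept in RPMI 1640 with 10% FBS at 37 °C, 5% CO₂. 2×10^6 cells/well treated at the indicated concentrations and times, then lysed in ice-cold lysis buffer with protease inhibitor. GSPT1 detected by Western blot with a specific antibody.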

[10] = target: T2, Protein cereblon/Eukaryotic peptide chain release factor GTP-binding subunit ERF3A/DNA damage-binding protein 1/Cullin-4A (Homo sapiens); assay: Protac activity at GSPT1/CUL4/DDB1/CRBN in human RS4:11 cells expressing wild type p53 assessed as decrease in GSPT1 protein level measured upto 24 hrs by Western blot analysis; assay type: cell-based; outline: as §4
RS4-11 = assay: Antiproliferative activity against human RS4:11 cells expressing wild type p53 assessed as MDM2-independent cell growth inhibition after 4 days by WST-8 assay; assay type: functional, cell-based; conditions: RS4-11, 96 h; outline: as §3
MDA-MB-468 [11] = assay: Antiproliferative activity against human MDA-MB-468 cells assessed as cell growth inhibition after 4 days in presence of control siRNA for 3 days followed by compound treatment by WST-8 assay; assay type: functional, cell-based
Homo sapiens = species: Homo sapiens; assay: Antiproliferative activity against human RS4:11/IRMI-2 cells harboring p53 hotspot mutation Y236H/R249G assessed as cell growth inhibition after 4 days by WST-8 assay; assay type: functional, cell-based; outline: as §3
[12] = target: Cellular tumor antigen p53 (Homo sapiens) (UniProt P04637); assay: Activation of p53 in human RS4:11 cells assessed as increase in BAX mRNA expression at 10 nM after 1 to 2 hrs by qRT-PCR analysis; assay type: cell-based; outline: as §2
MDA-MB-468 [13] = assay: Antiproliferative activity against human MDA-MB-468 cells harboring mutant p53 assessed as cell growth inhibition after 4 days by WST-8 assay; assay type: functional, cell-based; outline: as §3
[14] = target: T1, E3 ubiquitin-protein ligase Mdm2; assay: Induction of MDM2 degradation in human RS4:11 cells assessed as downregulation of MDM2 at 1 to 30 nM after 2 hrs by Western blot analysis; assay type: cell-based; outline: as §1
HL-60 = assay: Antiproliferative activity against human HL60 cells with lack of p53 assessed as cell growth inhibition after 4 days by WST-8 assay; assay type: functional, cell-based; outline: as §3
MDA-MB-231 [15] = assay: Antiproliferative activity against human MDA-MB-231 cells transfected with CRBN siRNA LQ-021086-11-0002 assessed as cell growth inhibition after 4 days by WST-8 assay; assay type: functional, cell-based; conditions: MDA-MB-231, 96 h
Outline: (§5)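 MDA-MB-231 or MDA-MB-468 cells transfected for 2 days using Lipofectamine RNAiMAX with MDM2 siRNA, one of two CRBN siRNAs, or non-targeting control siRNA. Compound then added and growth read by WST-8 at 450 nm.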

MDA-MB-231 [16] = assay: Antiproliferative activity against human MDA-MB-231 cells harboring mutant p53 assessed as cell growth inhibition after 4 days by WST-8 assay; assay type: functional, cell-based; outline: as §3
MDA-MB-231 [17] = assay: Antiproliferative activity against human MDA-MB-231 cells transfected with CRBN siRNA LQ-021086-10-0002 assessed as cell growth inhibition after 4 days by WST-8 assay; assay type: functional, cell-based; conditions: MDA-MB-231, 72 h, in the assay text read “after 3 days” for “after 4 days”; outline: as §5
[18] = target: Cellular tumor antigen p53 (Homo sapiens) (UniProt P04637); assay: Activation of p53 in human RS4:11 cells assessed as increase in CDKN1A mRNA expression at 10 nM after 1 to 2 hrs by qRT-PCR analysis; assay type: cell-based; outline: as §2
MDA-MB-468 [19] = assay: Antiproliferative activity against human MDA-MB-468 cells transfected with CRBN siRNA LQ-021086-11-0002 assessed as cell growth inhibition after 4 days by WST-8 assay; assay type: functional, cell-based; conditions: MDA-MB-468, 96 h; outline: as §5
MDA-MB-468 [20] = assay: Antiproliferative activity against human MDA-MB-468 cells transfected with CRBN siRNA LQ-021086-10-0002 assessed as cell growth inhibition after 4 days by WST-8 assay; assay type: functional, cell-based; conditions: MDA-MB-468, 96 h; outline: as §5

T1 sequence (Q00987 whole entry, looked up): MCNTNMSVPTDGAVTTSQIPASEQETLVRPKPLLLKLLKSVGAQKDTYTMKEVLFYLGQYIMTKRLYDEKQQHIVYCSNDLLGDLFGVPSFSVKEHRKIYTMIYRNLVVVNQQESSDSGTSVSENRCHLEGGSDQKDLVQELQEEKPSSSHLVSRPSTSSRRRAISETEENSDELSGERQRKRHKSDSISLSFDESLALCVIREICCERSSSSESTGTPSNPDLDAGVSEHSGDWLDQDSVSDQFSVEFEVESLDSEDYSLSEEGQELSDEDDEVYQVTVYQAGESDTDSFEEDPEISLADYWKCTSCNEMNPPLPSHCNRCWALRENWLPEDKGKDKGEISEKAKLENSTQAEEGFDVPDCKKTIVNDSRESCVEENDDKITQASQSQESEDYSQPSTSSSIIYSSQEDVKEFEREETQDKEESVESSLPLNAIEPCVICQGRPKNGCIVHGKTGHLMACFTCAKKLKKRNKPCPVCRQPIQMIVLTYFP

Question: Which Activity [1] does the source give for `O=C1CCC(N2Cc3c(CCCCCNC(=O)c4ccc(NC(=O)[C@@H]5NC6(CCCCC6)[C@@]6(C(=O)Nc7cc(Cl)ccc76)[C@H]5c5cccc(Cl)c5F)cc4)cccc3C2=O)C(=O)N1` (stereo partly drawn) here?
Answer: The Activity was “Active”.

Question: And the Activity [2]?
Answer: Its Activity is “Active”.

Question: What about the pIC50 [3] of the same compound?
Answer: The pIC50 was < 5.00.

Question: What about the Activity [4] of the same compound?
Answer: Its Activity is “Active”.

Question: What about the Activity [5] of the same compound?
Answer: Its Activity is “Active”.

Question: And the Activity [6]?
Answer: Its Activity is “Active”.

Question: And the pIC50 (MDA-MB-231 [7])?
Answer: The pIC50 was < 5.52.

Question: And the Activity [8]?
Answer: The Activity was “Active”.

Question: And the Activity [9]?
Answer: The Activity was “inactive”.

Question: And the Activity [10]?
Answer: Its Activity is “inactive”.

Question: And the pIC50 (RS4-11)?
Answer: Its pIC50 is 8.10.

Question: And the pIC50 (MDA-MB-468 [11])?
Answer: Its pIC50 is < 5.52.

Question: What about the “growth inhibition (GI)” value (Homo sapiens) of the same compound?
Answer: Its value is “inactive”.

Question: And the Activity [12]?
Answer: The Activity was “Active”.

Question: What about the “growth inhibition (GI)” value (MDA-MB-468 [13]) of the same compound?
Answer: The value was “inactive”.

Question: And the Activity [14]?
Answer: Its Activity is “Active”.

Question: What about the “growth inhibition (GI)” value (HL-60) of the same compound?
Answer: Its value is “inactive”.

Question: And the pIC50 (MDA-MB-231 [15])?
Answer: The pIC50 was < 5.52.

Question: What about the “growth inhibition (GI)” value (MDA-MB-231 [16]) of the same compound?
Answer: Its value is “inactive”.

Question: What about the pIC50 (MDA-MB-231 [17]) of the same compound?
Answer: The pIC50 was < 5.52.

Question: What about the Activity [18] of the same compound?
Answer: The Activity was “Active”.

Question: What about the pIC50 (MDA-MB-468 [19]) of the same compound?
Answer: Its pIC50 is < 5.52.

Question: And the pIC50 (MDA-MB-468 [20])?
Answer: The pIC50 was < 5.52.
